Laboratory results taken from ChEMBL document CHEMBL3352606, “Oligo-β-(1 → 3)-glucans: impact of thio-bridges on immunostimulating activities and the development of cancer stem cells” (J Med Chem, 2014).
Activity calls are given as the source filed them. The rule behind the calls is not given here.

Experiments:
Mus musculus [1] = species on record: Mus musculus; experiment: Immunostimulation activity in BALB/c mouse assessed as stimulation of […] neutrophils measured […] post compound injection; assay type: functional, organism-based
Outline: (§1)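 Mice were injected with oligosaccharides 1 or 4 days before. Peritoneal macrophages (1 × 10^7, in RPMI-1640 with 5% FCS) were incubated with HEMA particles, Giemsa-stained and differentially counted; cells with ≥3 particles were scored positive. Peripheral blood was scored the same way, using one heparinised drop from the orbital plexus. Mean of three experiments ± SD.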

[2] = Upregulation of PKC expression in human Detroit 573 cells at by RT-PCR analysis; assay type: ADME, cell-based
Outline: (§2)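 Total RNA was Trizol-extracted from control and treated cells (ZR-75-1 or Detroit 573; 10% heat-inactivated FCS, 37 °C, 5% CO2). 200 ng was taken through one-step RT-PCR: 30 min at 50 °C, 2 min at 95 °C, then 25 cycles with gene-specific annealing and extension. Products were run on 1.0% agarose, normalised to β-actin and quantified by densitometry. Three independent experiments, Student's t test.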

[3] = Downregulation of NF-kappaB expression in human Detroit 573 cells at by RT-PCR analysis; assay type: ADME, cell-based; outline: as §2
Mus musculus [4] = experiment: Immunostimulation activity in BALB/c mouse assessed as production of TNF-alpha in peripheral blood at 100 ug, ip by EIA; assay type: functional, organism-based
Outline: (§3)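 BALB/c mice received 100 μg oligosaccharide i.p., or PBS. Mice were sacrificed at intervals and serum was stored at −80 °C for ≤1 week. IL-1β and TNF-α were measured by ELISA at 450 nm with 570 nm correction, against a standard curve run with each assay (linear regression). Mean of three experiments ± SD.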

Mus musculus [5] = experiment: Immunostimulation activity in BALB/c mouse assessed as production of […] in peripheral blood at 100 ug, ip by EIA; assay type: functional, organism-based; outline: as §3
[6] = Upregulation of CDC42 expression in human Detroit 573 cells at by RT-PCR analysis; assay type: ADME, cell-based; outline: as §2
Mus musculus [7] = species on record: Mus musculus; experiment: Immunostimulation activity in BALB/c mouse assessed as production of IL-2 in splenocytes measured 1 to 3 days post compound injection; assay type: functional, organism-based
Outline: (§4)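 Purified spleen cells (2 × 10^6/mL in RPMI 1640 with 5% FCS) were cultured for 72 h at 37 °C, 5% CO2; 1 μg Concanavalin A was added to positive-control wells. Supernatants were filtered at 0.45 μm and IL-2 was measured by mouse IL-2 ELISA kit. Mean of three experiments ± SD; PBS-injected mice served as controls.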

Mus musculus [8] = species on record: Mus musculus; experiment: Immunostimulation activity in BALB/c mouse assessed as stimulation of peritoneal macrophages measured […] in presence of polymyxin B; assay type: functional, organism-based
Outline: (§5)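 This is the HEMA-particle phagocytosis assay repeated with 10 μg/mL polymyxin B added to the samples. Peritoneal cells (1 × 10^7, RPMI-1640 with 5% FCS) and heparinised orbital-plexus blood were taken from mice injected with oligosaccharides 1 or 4 days before. Cells were Giemsa-stained, and those carrying ≥3 particles were scored positive.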

Mus musculus [9] = experiment: Immunostimulation activity in BALB/c mouse assessed as production of IL-2 in conA-stimulated splenocytes at 100 ug, ip by EIA; assay type: functional, organism-based; outline: as §4
Mus musculus [10] = species on record: Mus musculus; experiment: Immunostimulation activity in BALB/c mouse assessed as influx of peritoneal macrophages measured 1 to 3 days post compound injection; assay type: functional, organism-based
ZR-75-1 [11] = experiment: Upregulation of PKC expression in human ZR-75-1 cells at by RT-PCR analysis; assay type: functional, cell-based; outline: as §2
Mus musculus [12] = species on record: Mus musculus; experiment: Immunostimulation activity in BALB/c mouse assessed as stimulation of monocytes measured […] post compound injection; assay type: functional, organism-based; outline: as §1
Mus musculus [13] = species on record: Mus musculus; experiment: Immunostimulation activity in BALB/c mouse assessed as stimulation of monocytes measured […] post compound injection in presence of polymyxin B; assay type: functional, organism-based; outline: as §5
Mus musculus [14] = species on record: Mus musculus; experiment: Immunostimulation activity in BALB/c mouse assessed as stimulation of peritoneal macrophages measured […] post compound injection; assay type: functional, organism-based; outline: as §1
Mus musculus [15] = species on record: Mus musculus; experiment: Immunostimulation activity in BALB/c mouse assessed as stimulation of […] neutrophils measured […] in presence of polymyxin B; assay type: functional, organism-based; outline: as §5
ZR-75-1 [16] = experiment: Effect on CDC25 expression in human ZR-75-1 cells at by RT-PCR analysis; assay type: functional, cell-based; outline: as §2
[17] = Downregulation of CDC25 expression in human Detroit 573 cells at by RT-PCR analysis; assay type: ADME, cell-based; outline: as §2
ZR-75-1 [18] = experiment: Upregulation of NF-kappaB expression in human ZR-75-1 cells at by RT-PCR analysis; assay type: functional, cell-based; outline: as §2
ZR-75-1 [19] = experiment: Downregulation of CDC42 expression in human ZR-75-1 cells at by RT-PCR analysis; assay type: functional, cell-based; outline: as §2

## OC[C@H]1O[C@@H](O[C@@H]2[C@@H](O)[C@H](S[C@@H]3[C@@H](O)[C@H](S[C@H]4[C@H](O)[C@@H](CO)OC(O)[C@@H]4O)O[C@H](CO)[C@H]3O)O[C@H](CO)[C@H]2O)[C@H](O)[C@@H](O)[C@@H]1O (stereo partly specified)
Mus musculus [1]
  Activity: Active
[2]
  Activity: Toxic
[3]
  Activity: Toxic
Mus musculus [4]
  Activity: Active
Mus musculus [5]
  Activity: Active
[6]
  Activity: Non-toxic
Mus musculus [7]
  Activity: Active
Mus musculus [8]
  Activity: Active
Mus musculus [9]
  Activity: Active
Mus musculus [10]
  Activity: Active
ZR-75-1 [11]
  Activity: Active
Mus musculus [12]
  Activity: Active
Mus musculus [13]
  Activity: Active
Mus musculus [14]
  Activity: Active
Mus musculus [15]
  Activity: Active

## OC[C@H]1O[C@@H](S[C@@H]2[C@@H](O)[C@H](S[C@H]3[C@H](O)[C@@H](CO)OC(O)[C@@H]3O)O[C@H](CO)[C@H]2O)[C@H](O)[C@@H](O)[C@@H]1O (stereo partly specified)
Mus musculus [1]
  Activity: Active
[2]
  Activity: Toxic
[6]
  Activity: Non-toxic
Mus musculus [8]
  Activity: Active
ZR-75-1 [16]
  Activity: inactive
Mus musculus [10]
  Activity: Active
ZR-75-1 [11]
  Activity: Active
Mus musculus [12]
  Activity: Active
Mus musculus [13]
  Activity: Active
Mus musculus [14]
  Activity: Active
[17]
  Activity: Non-toxic
Mus musculus [15]
  Activity: Active

## OC[C@H]1O[C@@H](O[C@@H]2[C@@H](O)[C@H](S[C@@H]3[C@@H](O)[C@H](O)O[C@H](CO)[C@H]3O)O[C@H](CO)[C@H]2O)[C@H](O)[C@@H](O)[C@@H]1O
Mus musculus [1]
  Activity: Active
[2]
  Activity: Toxic
[3]
  Activity: Non-toxic
Mus musculus [4]
  Activity: Active
Mus musculus [5]
  Activity: Active
ZR-75-1 [18]
  Activity: Active
Mus musculus [7]
  Activity: Active
Mus musculus [8]
  Activity: Active
Mus musculus [9]
  Activity: Active
ZR-75-1 [16]
  Activity: inactive
Mus musculus [10]
  Activity: Active
ZR-75-1 [11]
  Activity: Active
Mus musculus [12]
  Activity: Active
Mus musculus [13]
  Activity: Active
Mus musculus [14]
  Activity: Active
[17]
  Activity: Non-toxic
Mus musculus [15]
  Activity: Active

## OC[C@H]1O[C@@H](O[C@@H]2[C@@H](O)[C@H](O[C@@H]3[C@@H](O)[C@H](S[C@H]4[C@H](O)[C@@H](CO)OC(O)[C@@H]4O)O[C@H](CO)[C@H]3O)O[C@H](CO)[C@H]2O)[C@H](O)[C@@H](O)[C@@H]1O (stereo partly specified)
Mus musculus [1]
  Activity: Active
[2]
  Activity: Toxic
[3]
  Activity: Non-toxic
Mus musculus [4]
  Activity: Active
Mus musculus [5]
  Activity: Active
Mus musculus [7]
  Activity: Active
Mus musculus [8]
  Activity: Active
Mus musculus [9]
  Activity: Active
ZR-75-1 [16]
  Activity: inactive
ZR-75-1 [19]
  Activity: Active
Mus musculus [10]
  Activity: Active
ZR-75-1 [11]
  Activity: Active
Mus musculus [12]
  Activity: Active
Mus musculus [13]
  Activity: Active
Mus musculus [14]
  Activity: Active
[17]
  Activity: Non-toxic
Mus musculus [15]
  Activity: Active
